The source made the active and inactive calls. The calls are words filed in the database; no cut-off is given here.
What was measured:
[1] = Induction of nitrite release at 10^-4 M after 1 hr by Griess method in presence of L-cysteine; assay type: physicochemical; settings: 100 µM
[2] = system: Mus musculus; assay: Antinociceptive activity in Swiss albino mouse assessed as inhibition of acetic-acid induced abdominal constriction at 100 umol/kg, po administered 1 hr prior to acetic-acid challenge measured after 10 mins relative to vehicle-treated control; assay type: functional; settings: Abdomen
In short: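 Mice dosed orally at 100 μmol/kg as a suspension in 5% arabic gum in saline. 0.6% acetic acid (0.1 mL/10 g) given ip 1 h later. Starting 10 min after injection, constrictions per animal counted for 20 min. Vehicle controls received an equal volume. Expressed as % inhibition vs vehicle group; mean ± SEM, 10 animals per group; Student's t test.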

[3] = system: Mus musculus; assay: Mutagenicity in Swiss mouse assessed as micronucleated reticulocytes in peripheral blood at 50 mg/kg, po after 30 hrs by micronucleus test; assay type: toxicity, organism-based; design: dose 50 mg/kg, route oral; settings: in vivo
In short: (§1)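 Swiss mice of both sexes (25−30 g), 10 per group, gavaged at 25, 50 or 100 mg/kg. Negative control: 1% CMC/0.2% Tween by gavage; positive control: cyclophosphamide 50 mg/kg ip. Blood collected 30 h later, slides prestained with acridine orange. 1000 reticulocytes scored per animal for micronucleated cells; mean with SD.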

[4] = system: K562; assay: Upregulation of gamma-globin mRNA expression in human K562 cells at 100 uM after 96 hrs by qRT-PCR analysis relative to control; assay type: functional
In short: (§2)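 K562 cells in DMEM with 10% FBS, penicillin/streptomycin, 37 °C, 5% CO2, seeded at 1 × 10^7 cells/100 mL. Treated at 5−100 μM for 24, 48, 72 or 96 h. γ-globin mRNA by SYBR Green qRT-PCR, normalized to β-actin and GAPDH, vs vehicle control (DMSO, or water for HU). Mean ± SEM, n = 5; ANOVA with Dunnett's test.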

[5] = system: Mus musculus; assay: Mutagenicity in Swiss mouse assessed as micronucleated reticulocytes in peripheral blood at 25 mg/kg, po after 30 hrs by micronucleus test; assay type: toxicity, organism-based; design: dose 25 mg/kg, route oral; settings: in vivo; in short: as §1
[6] = system: K562; assay: Upregulation of gamma-globin mRNA expression in human K562 cells at 5 uM after 24 to 96 hrs by qRT-PCR analysis relative to control; assay type: functional, cell-based; in short: as §2
[7] = system: Mus musculus; assay: Mutagenicity in Swiss mouse assessed as micronucleated reticulocytes in peripheral blood at 100 mg/kg, po after 30 hrs by micronucleus test; assay type: toxicity, organism-based; design: dose 100 mg/kg, route oral; settings: in vivo; in short: as §1
[8] = system: K562; assay: Upregulation of beta-soluble guanilate cyclase mRNA expression in human K562 cells at 5 and 30 uM from 24 to 96 hrs by qRT-PCR analysis relative to control; assay type: functional, cell-based
In short: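 K562 cells in DMEM with 10% FBS, penicillin/streptomycin, 37 °C, 5% CO2, seeded at 1 × 10^7 cells/100 mL. Treated at 5 or 30 μM for 24, 48, 72, 96 h. β-sGC mRNA by SYBR Green qRT-PCR, normalized to β-actin and GAPDH, vs DMSO control. Mean ± SEM, n = 5; Mann−Whitney test.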

[9] = system: K562; assay: Upregulation of gamma-globin mRNA expression in human K562 cells at 5 uM after 24 hrs by qRT-PCR analysis relative to control; assay type: functional, cell-based; in short: as §2
[10] = system: K562; assay: Upregulation of gamma-globin mRNA expression in human K562 cells at 5 uM after 96 hrs by qRT-PCR analysis relative to control; assay type: functional; in short: as §2

Structure (SMILES) | Activity [1] | inhibition [2] | also measured
O=C(OCc1c(-c2ccccc2)no[n+]1[O-])c1cc(N2C(=O)c3ccccc3C2=O)ccc1O | 10.6% | inactive | –
O=C1c2ccccc2C(=O)N1Cc1c(-c2ccccc2)no[n+]1[O-] | 14.8% | inactive | –
O=C(OCc1c(-c2ccccc2)no[n+]1[O-])c1cccc(N2C(=O)c3ccccc3C2=O)c1 | 13.2% | inactive | –
O=C(NCCOc1no[n+]([O-])c1S(=O)(=O)c1ccccc1)c1ccc(N2C(=O)c3ccccc3C2=O)cc1 | 28.2% | inactive | –
NC(=O)NO [HYDROXYUREA] | – | inactive | Activity [3]: 15; fold change (FC) [4]: 1.77; Activity [5]: 9.9; Activity [6]: inactive; Activity [7]: 33.7
O=C1c2ccccc2C(=O)N1c1ccc(S(=O)(=O)NCCOc2no[n+]([O-])c2S(=O)(=O)c2ccccc2)cc1 | 28.1% | – | inhibition in vivo at 100 µmol/kg [2]: 36%
O=C1c2ccccc2C(=O)N1CCOc1c(S(=O)(=O)c2ccccc2)no[n+]1[O-] | 9.5% | – | Activity [8]: inactive; Activity [3]: 5.5; Activity [9]: Active; fold change (FC) [10]: 2.8; inhibition in vivo at 100 µmol/kg [2]: 43%; Activity [5]: 4; Activity [7]: 6.7
O=[N+]([O-])O[C@H]1CO[C@H]2[C@@H]1OC[C@H]2O[N+](=O)[O-] [ISOSORBIDE DINITRATE] | 11.6% | – | –
Cc1c(N(C)CS(=O)(=O)O)c(=O)n(-c2ccccc2)n1C | – | Active | –
O=C(OCc1c(-c2ccccc2)no[n+]1[O-])c1ccccc1N1C(=O)c2ccccc2C1=O | 9.7% | inactive | –

Source: ChEMBL document CHEMBL2169874, “Design, synthesis, and pharmacological evaluation of novel hybrid compounds to treat sickle cell disease symptoms. part II: furoxan derivatives” (J Med Chem, 2012)
